Only some compounds are listed: those with a hit (about 3.7% of all), similar ones and a draw of the others.
PKD1 inh: PKD1 (human) kinase inhibition. Q15139. PKD1 kinase fluorescence polarization assay. inhibition, % (test concentration not listed). hit rate 0.056% among 200,000; in the data active means inhibition above about 50%
Arbovirus inh: arbovirus infection inhibition; inhibition, % at 10 µM; arbovirus infection cell-based antiviral screen; AID 1251; hit rate 0.37% among 200,000; in the data active means inhibition above about 30%
ROMK primary: modulators of human ROMK potassium channel. P48048. Tet-inducible ROMK, thallium flux fluorescence; actives lie on both sides. B-score at 10 µM. hit rate 2% among 130,000. AID 1918;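 active means signal ratio slope over the read window, or its plate-corrected B-score, at least 3 SD from the plate mean, either direction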;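 further: B-score of the F/F0 ratio slope over 7 to 12 s after thallium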
m-calpain inh: calpain II (pig) inhibition; purified calpain II, fluorogenic peptide substrate, 30 min; inhibition, % at 16 µM; hit rate 0.37% among 220,000; AID 1236;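 active means inhibition above about 50%, limit read from the data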
Mdm2 ligase inh: inhibitors of human Mdm2 E3 ubiquitin ligase | Q00987 | cell-based MDM2 ubiquitination luciferase reporter, 2 h; 0 = plate control, 100 = twice control, blank-subtracted | signal enhancement, % at 5 µM | hit rate 0.11% among 210,000 | AID 1230;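 active means signal enhancement of 30% or more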;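 further: luminescence tracks abundance of the self-degrading MDM2-luciferase fusion protein; higher signal means inhibition of MDM2 E3 ligase activity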
Target sequence (Q00987 whole entry, looked up, the tested form may be a part): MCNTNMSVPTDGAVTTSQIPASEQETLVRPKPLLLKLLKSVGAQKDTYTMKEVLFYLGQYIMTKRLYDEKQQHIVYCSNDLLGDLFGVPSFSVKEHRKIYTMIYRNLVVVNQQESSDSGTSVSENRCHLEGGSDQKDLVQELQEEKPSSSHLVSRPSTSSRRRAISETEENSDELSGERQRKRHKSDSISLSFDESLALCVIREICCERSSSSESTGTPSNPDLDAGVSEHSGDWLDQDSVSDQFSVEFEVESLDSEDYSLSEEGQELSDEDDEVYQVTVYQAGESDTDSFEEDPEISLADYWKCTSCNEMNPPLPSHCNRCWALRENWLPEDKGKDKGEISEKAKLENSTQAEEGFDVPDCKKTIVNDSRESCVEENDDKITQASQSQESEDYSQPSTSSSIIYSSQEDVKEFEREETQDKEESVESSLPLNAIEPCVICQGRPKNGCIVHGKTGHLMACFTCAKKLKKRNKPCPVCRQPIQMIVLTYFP
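Assay system: mammalian cells stably expressing self-ubiquitinating, self-degrading MDM2 E3–luciferase fusion. Quantity: 2000 cells in each well. Medium: DMEM culture medium. Compound dosing: single-point 5 µM. Timing: cell settling 4 h, compound treatment 2 h, both 37 °C. Technique: luciferase luminescence. Read-out basis: percent signal gain over controls, blank-subtracted. Benchmarks: plate controls and plate blanks.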
KCC2 mod: modulates chloride dependent transport by human KCC2; Q9H2X9; KCC2 cells, thallium flux FluoZin-2 fluorescence; B-score of Tl+ flux slope (higher = more flux/activation; lower = inhibition) at 10 µM; hit rate 2.2% among 190,000; AID 1456;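 active means thallium flux slope and its plate-corrected score both differing from the plate sample mean at a set confidence after two filtering rounds, in either direction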;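 further: slope of fluorescence scaled to starting intensity during 10 to 20 s after thallium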
KCC2 sec1: confirmation of human KCC2 transport modulators | shares compounds with KCC2 mod | AID 1713 | normalised thallium flux (F/F0 slope) at 10 µM | HEK293-KCC2, thallium flux, FluoZin2 fluorescence; stronger effect = higher value | hit rate 15% among 3,700;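 active means thallium flux slope above the same plate's solvent-only control mean plus 3 SD; inconclusive means the two replicate wells disagree; inactive means no significant difference from solvent-only control wells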
KCC2 bumet counter: thallium flux persisting under bumetanide in KCC2 cells, counter-screen secondary assay | shares compounds with KCC2 mod | HEK293-KCC2 + bumetanide/ouabain, thallium flux FluoZin2; stronger effect = higher value | normalized thallium flux at 10 µM | hit rate 49% among 3,700 | AID 1714;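 active means thallium entry rate above the same plate's blocked-transporter control wells by more than 3 SD; inconclusive means the two repeat wells disagree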;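 further: raw slope of fluorescence over initial fluorescence between 10 and 20 s after thallium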
KCC2 secondary2: confirmation of human KCC2 transport modulators; shares compounds with KCC2 mod; HEK293-KCC2, thallium flux FluoZin2 fluorescence; actives lie on both sides; F/F0 rise rate, 10–20 s post-thallium; normalized thallium flux at 10 µM; hit rate 23% among 3,700; AID 1715;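 active means thallium flux slope more than 3 SD above or below the plate's solvent-only control mean, mostly below; inconclusive means the two repeat wells disagreed; inactive means no significant shift from solvent-only controls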;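 further: raw slope with 0.1% DMSO as baseline and bumetanide as block control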
HEK counter1: parental HEK flux effect, counter-screen. hit rate 46% among 3,700. HEK293 parental cells, thallium flux FluoZin2, ouabain; baseline-ratio fluorescence slope, 10–20 s after thallium. thallium flux rate (normalised fluorescence) at 10 µM. shares compounds with KCC2 mod. AID 1716;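 active means thallium flux rate significantly above the same plate's solvent-only control wells, beyond their mean plus 3 SD; inconclusive means the two replicate wells gave conflicting results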
KCC2 retest ouab: KCC2 (human) modulation, ouabain retest | shares compounds with KCC2 mod | HEK293-KCC2, thallium flux FluoZin2 fluorescence; bidirectional: low = inhibitor, high = activator | raw Tl+ flux slope (below DMSO = inhibition, above = activation) at 10 µM | hit rate 48% among 3,700 | AID 1717;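 active means thallium flux slope beyond 3 SD from same-plate DMSO control mean in most replicates, usually higher, sometimes lower; inconclusive means repeat tests gave conflicting results; inactive means no significant difference from controls in most replicates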;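 further: slope of initial-normalized fluorescence between seconds 10 and 20 after thallium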
HEK counter2: parental HEK flux effect, counter-screen 2; thallium flux slope at 10 µM; hit rate 33% among 3,700; shares compounds with KCC2 mod; HEK293 parental, thallium flux FluoZin-2 fluorescence slope;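 active means thallium flux slope above the same plate's solvent-control mean plus 3 SD in both duplicate wells; inconclusive means duplicate wells that disagreed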;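 further: run without ouabain in cells lacking the KCC2 cotransporter; slope of fluorescence scaled to its starting value between 10 and 20 s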
* hit, by the source's call.

Results for O=C(Nc1nnc(-c2ccccc2Cl)o1)c1cc2cc([N+](=O)[O-])ccc2s1 ?
PKD1 inh: 1.7; Arbovirus inh: -3.5; ROMK primary: 0.486; m-calpain inh: -38.0; Mdm2 ligase inh: -14.1; KCC2 mod: 6.56*; KCC2 sec1: 0.00549; KCC2 bumet counter: 0.0147*; KCC2 secondary2: 0.0344; HEK counter1: 0.0163*; KCC2 retest ouab: inconclusive; HEK counter2: 0.0166*

How did CCOc1ccc(Nc2nc(NCCN3CCOCC3)nc(OC)n2)cc1 do in these assays?
PKD1 inh: 3.0; Arbovirus inh: 6.0; ROMK primary: 0.297; m-calpain inh: 14.3; Mdm2 ligase inh: -8.0; KCC2 sec1: 0.00882; KCC2 bumet counter: inconclusive; KCC2 secondary2: 0.0349; HEK counter1: 0.00777; KCC2 retest ouab: 0.0192; HEK counter2: 0.0119

How did O=C(/C=C/c1ccc(F)cc1)NC(=S)N1CCN(c2ccccn2)CC1 do in these assays?
m-calpain inh: -6.1; Mdm2 ligase inh: 7.9; KCC2 mod: 21.2*; KCC2 sec1: 0.00758; KCC2 bumet counter: 0.0191*; KCC2 secondary2: 0.0306; HEK counter1: 0.013*; KCC2 retest ouab: inconclusive; HEK counter2: 0.0135*

How did Cc1cc(C)cc(N(CC(=O)NCCSc2ccccn2)S(=O)(=O)c2ccccc2)c1 do in these assays?
PKD1 inh: -7.8; Arbovirus inh: -4.9; m-calpain inh: 4.8; Mdm2 ligase inh: -21.3; KCC2 mod: -0.986

Results for O=C(Cn1cnc2c(nnn2Cc2ccc(F)cc2)c1=O)N1CCCc2ccccc21 ?
PKD1 inh: -8.8; Arbovirus inh: -2.2; ROMK primary: -0.47; m-calpain inh: -5.1; Mdm2 ligase inh: -6.4; KCC2 mod: -3.97*; KCC2 sec1: 0.0158; KCC2 bumet counter: 0.00514; KCC2 secondary2: 0.0246*; HEK counter1: 0.00771; KCC2 retest ouab: 0.0147; HEK counter2: 0.0107

Results for COc1cccc(NC(=S)N(CCCN2CCOCC2)Cc2cn(C)c3ccccc23)c1 ?
PKD1 inh: -14.4; Arbovirus inh: -6.1; m-calpain inh: -9.2; Mdm2 ligase inh: -9.4; KCC2 mod: -1.64

Results for COc1ccc(N2CCN(C(=O)CCN3C(=S)NC(C)(C)CC3C)CC2)cc1 (stereo unspecified) ?
PKD1 inh: -3.7; Arbovirus inh: 8.1; ROMK primary: 0.0143; m-calpain inh: -9.6; Mdm2 ligase inh: 1.6

What do the screens show for `Nc1nnc(SCC(=O)c2ccccc2)s1`?
PKD1 inh: 6.8; Arbovirus inh: 7.8; ROMK primary: -0.29; m-calpain inh: 8.5; Mdm2 ligase inh: -6.5

What do the screens show for `CC(=O)C1C(=O)c2c(cccc2[N+](=O)[O-])C1=Nc1ccc(S(N)(=O)=O)cc1` (stereo unspecified)?
PKD1 inh: -1.5; Arbovirus inh: -1.3; ROMK primary: 0.487; m-calpain inh: -40.8; Mdm2 ligase inh: -6.3

How did Cc1ccc(-c2nc(N)sc2C)cc1 do in these assays?
PKD1 inh: -5.9; Arbovirus inh: -4.4; ROMK primary: 0.658; m-calpain inh: 14.3; Mdm2 ligase inh: -10.6; KCC2 mod: 0.0347

What do the screens show for `O=C(COC(=O)c1cccs1)Nc1nc(-c2ccccc2)cs1`?
PKD1 inh: -6.8; Arbovirus inh: -0.5; m-calpain inh: -4.8; Mdm2 ligase inh: -7.0; KCC2 mod: 0.152

How did CCOc1ccc(NC(=O)c2ccccc2OC)cc1 do in these assays?
PKD1 inh: -8.5; Arbovirus inh: 5.3; m-calpain inh: 31.3; Mdm2 ligase inh: -10.8; KCC2 mod: -4.65*; KCC2 sec1: 0.00765; KCC2 bumet counter: 0.00511; KCC2 secondary2: 0.0305; HEK counter1: 0.00841; KCC2 retest ouab: 0.0195; HEK counter2: 0.0119

How did CCOC(=O)N1CCN(C(=O)CSc2ccc(-c3ccccc3)nn2)CC1 do in these assays?
PKD1 inh: 4.5; Arbovirus inh: 0.6; ROMK primary: 0.326; m-calpain inh: 2.9; Mdm2 ligase inh: -8.7; KCC2 mod: -4.18*; KCC2 sec1: 0.00953; KCC2 bumet counter: inconclusive; KCC2 secondary2: 0.0277*; HEK counter1: 0.00715; KCC2 retest ouab: 0.0143*; HEK counter2: 0.0108

What do the screens show for `Cn1c(=O)n(C)c2cc(S(=O)(=O)N3CCOCC3)ccc21`?
PKD1 inh: -1.8; Arbovirus inh: -3.3; m-calpain inh: -19.4; Mdm2 ligase inh: -7.4; KCC2 mod: 0.277

What do the screens show for `Cc1ccc(NC(=O)C(=O)NNC(=O)c2ccccc2C)cc1Cl`?
PKD1 inh: -1.3; Arbovirus inh: -3.7; m-calpain inh: -23.2; Mdm2 ligase inh: -12.1; KCC2 mod: 45.9*; KCC2 sec1: 0.0476*; KCC2 bumet counter: 0.115*; KCC2 secondary2: 0.052*; HEK counter1: inconclusive; KCC2 retest ouab: 0.0867*; HEK counter2: 0.0433*

How did CC(C)c1onc(C(=O)N2CCN(Cc3ccccc3)CC2)c1[N+](=O)[O-] do in these assays?
PKD1 inh: -2.0; Arbovirus inh: 2.2; ROMK primary: -0.344; m-calpain inh: -0.1; KCC2 mod: -4.88*; KCC2 sec1: 0.00893; KCC2 bumet counter: 0.00596; KCC2 secondary2: 0.0276*; HEK counter1: 0.00767; KCC2 retest ouab: 0.0155*; HEK counter2: 0.00989

How did Cc1ccc(-n2c(-c3cccc(C)c3)n[nH]c2=S)cc1 do in these assays?
PKD1 inh: -7.4; Arbovirus inh: 6.4; m-calpain inh: 6.5; KCC2 mod: 5.85*; KCC2 sec1: 0.0177; KCC2 bumet counter: 0.0203*; KCC2 secondary2: 0.0307; HEK counter1: 0.0142*; KCC2 retest ouab: 0.021*; HEK counter2: 0.0166*

Results for Cc1ccc2c(C)nc(Nc3nc(CSc4nnc(C)s4)cc(=O)[nH]3)nc2c1 ?
PKD1 inh: -7.7; Arbovirus inh: -19.5; m-calpain inh: -13.6; Mdm2 ligase inh: -14.0; KCC2 mod: -0.024; KCC2 sec1: 0.00999; KCC2 bumet counter: 0.00625; KCC2 secondary2: 0.0334; HEK counter1: 0.00801; KCC2 retest ouab: 0.0198; HEK counter2: inconclusive

Results for Cc1ccc(N2C(=S)NC3c4ccccc4OC2(C)C3C(=O)N(C)C)cc1 (stereo unspecified) ?
PKD1 inh: -1.6; Arbovirus inh: 6.3; ROMK primary: 1.09; m-calpain inh: -27.1; Mdm2 ligase inh: -2.5; KCC2 mod: 0.0608
